One block for each molecule: values may come before it.
Assays:
[1] = test system: KDM5B and KDM5C; details: ref Horton et al., 2016; cited from earlier work
[2] = biological target: Flag-tagged full-length KDM5A (Homo sapiens, UniProt P29375); assay: AlphaLISA / AlphaScreen demethylase assay, KDM5A; assay type: biochemical; details: nanomolar enzyme concentration; two independent assays
Procedure, shortened: (§1)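 Full-length human enzymes, Flag-tagged and purified from Sf21 insect cells, assayed for demethylation by AlphaScreen.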

[3] = biological target: Flag-tagged full-length KDM5B (Homo sapiens, UniProt Q9UGL1); assay: AlphaLISA / AlphaScreen demethylase assay, KDM5B; assay type: biochemical; details: nanomolar enzyme concentration; two independent assays
Chain of Flag-tagged full-length KDM5B (Q9UGL1 whole entry): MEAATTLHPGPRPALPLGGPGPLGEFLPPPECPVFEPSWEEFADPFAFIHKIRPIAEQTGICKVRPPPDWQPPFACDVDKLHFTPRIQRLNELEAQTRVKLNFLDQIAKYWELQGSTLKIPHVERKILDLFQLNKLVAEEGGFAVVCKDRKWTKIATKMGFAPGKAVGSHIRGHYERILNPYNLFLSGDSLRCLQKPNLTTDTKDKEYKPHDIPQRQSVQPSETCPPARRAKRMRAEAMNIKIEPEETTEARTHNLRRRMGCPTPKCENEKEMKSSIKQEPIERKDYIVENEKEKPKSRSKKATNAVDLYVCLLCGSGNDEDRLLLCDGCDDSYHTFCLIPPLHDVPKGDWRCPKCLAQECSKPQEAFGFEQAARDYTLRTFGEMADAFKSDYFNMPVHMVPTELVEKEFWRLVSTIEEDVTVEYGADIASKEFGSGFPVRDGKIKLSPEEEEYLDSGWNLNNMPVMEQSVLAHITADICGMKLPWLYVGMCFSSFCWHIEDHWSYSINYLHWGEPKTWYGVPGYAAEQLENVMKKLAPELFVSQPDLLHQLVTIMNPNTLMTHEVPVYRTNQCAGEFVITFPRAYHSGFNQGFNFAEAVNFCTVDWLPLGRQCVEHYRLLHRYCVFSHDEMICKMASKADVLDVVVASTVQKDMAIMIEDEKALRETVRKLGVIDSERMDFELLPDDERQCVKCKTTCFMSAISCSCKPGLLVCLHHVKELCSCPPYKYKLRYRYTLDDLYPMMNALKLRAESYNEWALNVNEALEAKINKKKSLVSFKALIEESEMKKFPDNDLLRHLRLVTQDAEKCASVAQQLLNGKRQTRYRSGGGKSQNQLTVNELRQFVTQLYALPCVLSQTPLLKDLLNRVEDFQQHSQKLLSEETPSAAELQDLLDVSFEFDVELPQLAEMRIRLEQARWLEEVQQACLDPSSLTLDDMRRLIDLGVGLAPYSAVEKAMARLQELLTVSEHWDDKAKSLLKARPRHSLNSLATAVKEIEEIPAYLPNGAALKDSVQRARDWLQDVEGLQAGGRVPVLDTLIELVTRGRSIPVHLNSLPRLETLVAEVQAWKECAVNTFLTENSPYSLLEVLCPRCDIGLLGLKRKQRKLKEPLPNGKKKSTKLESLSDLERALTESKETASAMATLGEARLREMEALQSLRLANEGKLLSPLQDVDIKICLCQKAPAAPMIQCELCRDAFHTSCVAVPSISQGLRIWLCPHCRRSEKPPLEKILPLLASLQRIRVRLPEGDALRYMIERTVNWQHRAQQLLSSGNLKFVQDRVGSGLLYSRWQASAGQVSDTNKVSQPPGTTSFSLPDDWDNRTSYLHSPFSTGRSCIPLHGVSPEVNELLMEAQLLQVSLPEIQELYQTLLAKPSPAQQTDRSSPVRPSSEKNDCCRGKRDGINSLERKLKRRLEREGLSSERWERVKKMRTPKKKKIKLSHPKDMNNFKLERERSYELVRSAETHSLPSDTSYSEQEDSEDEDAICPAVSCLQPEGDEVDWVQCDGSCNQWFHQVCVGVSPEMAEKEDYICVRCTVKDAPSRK
Procedure, shortened: as §1

[4] = biological target: Flag-tagged full-length KDM5C (Homo sapiens, UniProt P41229); assay: AlphaLISA / AlphaScreen demethylase assay, KDM5C; assay type: biochemical; details: nanomolar enzyme concentration; two independent assays
Procedure, shortened: as §1

[5] = biological target: full-length KDM6A (Homo sapiens, UniProt O15550); assay: AlphaScreen demethylase assay, KDM6A; assay type: biochemical; details: at 50 μM, the highest inhibitor concentration tested
Procedure, shortened: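 Full-length KDM6A demethylase activity measured by AlphaScreen with test compound up to 50 μM, the highest concentration tested. Two independent experiments; average and S.E. reported.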

[6] = biological target: KDM6B catalytic domain (residues 1043-1682) (Homo sapiens, UniProt O15054); assay: AlphaScreen demethylase assay, KDM6B; assay type: biochemical; details: at 50 μM, the highest inhibitor concentration tested
Chain of KDM6B catalytic domain (residues 1043-1682) (O15054 1043-1682 isoform O15054-1): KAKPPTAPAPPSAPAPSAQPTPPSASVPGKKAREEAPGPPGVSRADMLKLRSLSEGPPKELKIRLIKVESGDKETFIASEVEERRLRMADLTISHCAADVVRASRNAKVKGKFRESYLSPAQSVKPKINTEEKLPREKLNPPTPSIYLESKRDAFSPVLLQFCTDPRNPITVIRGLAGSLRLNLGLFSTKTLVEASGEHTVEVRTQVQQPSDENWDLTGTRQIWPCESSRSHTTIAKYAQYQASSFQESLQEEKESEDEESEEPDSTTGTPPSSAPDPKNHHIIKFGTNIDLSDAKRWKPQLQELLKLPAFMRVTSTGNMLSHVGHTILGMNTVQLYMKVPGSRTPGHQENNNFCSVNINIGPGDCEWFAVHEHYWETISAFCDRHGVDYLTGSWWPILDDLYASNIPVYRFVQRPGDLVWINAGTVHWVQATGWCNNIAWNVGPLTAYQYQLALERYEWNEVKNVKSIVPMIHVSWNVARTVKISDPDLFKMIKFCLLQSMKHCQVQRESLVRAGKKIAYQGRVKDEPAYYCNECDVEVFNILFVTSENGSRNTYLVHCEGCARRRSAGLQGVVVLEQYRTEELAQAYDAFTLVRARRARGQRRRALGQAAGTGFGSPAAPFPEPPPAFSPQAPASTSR
Procedure, shortened: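 Purified KDM6B catalytic domain (residues 1043-1682) was assayed by AlphaScreen for demethylase activity across a test-compound concentration series, with 50 μM the highest concentration tested. IC50 was averaged from 4 independent experiments, with S.E.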

[7] = test system: KDM4A catalytic domain (residues 1-350); assay: Demethylase inhibition, KDM4A catalytic domain; assay type: biochemical
[8] = test system: MCF7 cells; assay: Western blot of global histone methylation, MCF7; assay type: cell-based, human; details: 5 μM, 3 days
Procedure, shortened: (§2)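 Cells were exposed to DMSO or 5 μM test compound for 3 days and histone marks detected by western blot. Fold is H3K4me3 band intensity over total H3, normalized to the DMSO control. Data are from biological duplicate experiments, each run in duplicate.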

[9] = test system: MDA-MB-231 cells; assay: Western blot of global histone methylation, MDA-MB-231; assay type: cell-based, human; details: 5 μM, 3 days
Procedure, shortened: as §2

[10] = test system: MCF7 cells; assay: Colony formation assay, MCF7; assay type: cell-based, human; details: 5 μM
Procedure, shortened: (§3)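 Cells were treated with DMSO or 5 μM test compound and colonies quantified by image intensity. Percent intensity was normalized to the average percent intensity of DMSO-treated cells, with SEM error bars. Data are from biological duplicate experiments, each run in triplicate.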

[11] = test system: BT474 cells; assay: Colony formation assay, BT474; assay type: cell-based, human; details: 5 μM
Procedure, shortened: as §3

[12] = test system: ZR-75-1 cells; assay: Colony formation assay, ZR-75-1; assay type: cell-based, human; details: 5 μM
Procedure, shortened: as §3

[13] = test system: MDA-MB-231 cells; assay: Colony formation assay, MDA-MB-231; assay type: cell-based, human; details: 5 μM
Procedure, shortened: as §3

[14] = test system: PC9 lung cancer cells; assay: Colony formation assay, PC9; assay type: cell-based, human; details: 5 μM
[15] = test system: MCF10A immortalized, non-transformed mammary epithelial cells; assay: Colony formation assay, MCF10A; assay type: cell-based, human; details: 5 μM
[16] = test system: MCF7 cells; assay: Real time RT-PCR of KDM5 target genes, MCF7; assay type: cell-based, human; details: 5 μM for 3 days
Procedure, shortened: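 MCF7 cells were exposed to DMSO or 5 μM test compound for 3 days. BRCA1, STK6, BUB3, BUB1B, MT1F and MT1H mRNA levels were then quantified by real-time RT-PCR, with SEM error bars.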

Chain of Flag-tagged full-length KDM5A (P29375 whole entry): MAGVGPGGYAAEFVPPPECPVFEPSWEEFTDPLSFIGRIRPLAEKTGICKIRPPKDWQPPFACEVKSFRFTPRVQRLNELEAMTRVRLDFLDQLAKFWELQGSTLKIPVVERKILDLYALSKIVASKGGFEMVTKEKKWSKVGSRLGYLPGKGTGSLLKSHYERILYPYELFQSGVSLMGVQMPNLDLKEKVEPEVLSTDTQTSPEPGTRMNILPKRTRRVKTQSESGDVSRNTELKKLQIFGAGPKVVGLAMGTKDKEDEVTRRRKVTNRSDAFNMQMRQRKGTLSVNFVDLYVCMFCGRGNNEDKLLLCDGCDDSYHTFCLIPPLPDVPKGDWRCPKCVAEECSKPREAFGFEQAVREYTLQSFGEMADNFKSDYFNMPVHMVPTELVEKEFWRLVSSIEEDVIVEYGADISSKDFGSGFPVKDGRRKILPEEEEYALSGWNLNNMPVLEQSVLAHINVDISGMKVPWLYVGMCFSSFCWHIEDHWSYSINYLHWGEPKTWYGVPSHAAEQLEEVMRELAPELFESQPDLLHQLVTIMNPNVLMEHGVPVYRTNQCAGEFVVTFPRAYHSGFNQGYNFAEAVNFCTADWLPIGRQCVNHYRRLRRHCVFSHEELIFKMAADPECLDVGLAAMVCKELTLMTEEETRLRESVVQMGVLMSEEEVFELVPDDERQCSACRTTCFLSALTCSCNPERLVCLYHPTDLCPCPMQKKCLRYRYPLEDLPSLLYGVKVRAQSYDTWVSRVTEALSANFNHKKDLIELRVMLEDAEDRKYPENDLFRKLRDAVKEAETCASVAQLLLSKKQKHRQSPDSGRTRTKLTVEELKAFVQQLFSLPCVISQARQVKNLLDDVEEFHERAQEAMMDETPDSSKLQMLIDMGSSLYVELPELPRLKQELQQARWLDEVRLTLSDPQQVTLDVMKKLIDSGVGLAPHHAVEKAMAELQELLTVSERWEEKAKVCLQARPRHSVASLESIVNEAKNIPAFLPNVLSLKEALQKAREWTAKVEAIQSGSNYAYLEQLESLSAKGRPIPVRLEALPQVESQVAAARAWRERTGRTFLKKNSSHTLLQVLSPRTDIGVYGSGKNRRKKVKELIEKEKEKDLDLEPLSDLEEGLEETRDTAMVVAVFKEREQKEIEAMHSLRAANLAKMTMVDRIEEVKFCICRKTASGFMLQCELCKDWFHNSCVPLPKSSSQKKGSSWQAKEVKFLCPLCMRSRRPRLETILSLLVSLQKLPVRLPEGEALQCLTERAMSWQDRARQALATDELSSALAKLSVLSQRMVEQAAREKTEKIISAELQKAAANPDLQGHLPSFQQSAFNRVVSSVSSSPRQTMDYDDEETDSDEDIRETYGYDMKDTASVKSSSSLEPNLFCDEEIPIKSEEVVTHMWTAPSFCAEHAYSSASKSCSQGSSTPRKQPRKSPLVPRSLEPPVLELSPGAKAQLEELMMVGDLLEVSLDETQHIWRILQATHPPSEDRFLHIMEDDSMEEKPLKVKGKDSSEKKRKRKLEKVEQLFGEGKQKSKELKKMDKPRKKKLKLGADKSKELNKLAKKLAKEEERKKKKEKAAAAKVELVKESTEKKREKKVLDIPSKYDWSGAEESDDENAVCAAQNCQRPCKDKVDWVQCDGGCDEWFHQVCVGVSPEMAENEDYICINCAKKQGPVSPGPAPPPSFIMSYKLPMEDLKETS

Structure (SMILES): O=C(O)CCNc1cc(N2CCc3ccccc3CC2)nc(-c2ccccn2)n1 [GSK-J1]
more active against KDM5C than against KDM5B [1]: ~ 8.5 fold

Structure (SMILES): Clc1ccc(N/N=C(\c2ccccc2)c2ccccn2)nc1 [JIB-04]
increased potency against KDM5B compared to KDM5C [1]: ~ 8 fold

IC50, full-length KDM5A [2]: nanomolar range | IC50, full-length KDM5B [3]: nanomolar range | IC50, full-length KDM5C [4]: nanomolar range | inhibition of KDM6A activity [5]: ≤ 50% | inhibition of KDM6B activity [6]: ≤ 50% | weaker potency against KDM4A catalytic domain than against KDM5B catalytic domain or full length KDM5B [7]: ~ 10 fold
Structure (SMILES): CCN(CCN(C)C)C(=O)CNCc1cc(C(=O)O)ccn1 [KDM5-C49]

Structure (SMILES): CCOC(=O)c1ccnc(CNCC(=O)N(CC)CCN(C)C)c1 [KDM5-C70]
H3K4me2/me1, H3K27me3, H3K9me3/H3K36me3 levels [8]: little impact | global levels of H3K4me3 [8]: significantly increased | H3K4me2/me1, H3K27me3, H3K9me3/H3K36me3 levels [9]: little impact | global levels of H3K4me3 [9]: significantly increased | growth inhibited (colony formation) [10]: 85% | growth inhibited (colony formation) [11]: 97% | growth inhibited (colony formation) [12]: 70% | effect on colony formation [13]: none were significantly affected | effect on colony formation [14]: none were significantly affected | effect on colony formation [15]: none were significantly affected | expression of MT1F mRNA [16]: increase | expression of MT1H mRNA [16]: increase

From publication PMC4958579 (Cell chemical biology, 2016)
